{"source": "ChEMBL document CHEMBL5661968", "about": "“Antitumor activity of ZSTK474, a new phosphatidylinositol 3-kinase inhibitor” (J Natl Cancer Inst, 2006)", "key": {"[1]": {"target": "Tuberin (Homo sapiens) (UniProt P49815)", "sequence (P49815 whole entry)": "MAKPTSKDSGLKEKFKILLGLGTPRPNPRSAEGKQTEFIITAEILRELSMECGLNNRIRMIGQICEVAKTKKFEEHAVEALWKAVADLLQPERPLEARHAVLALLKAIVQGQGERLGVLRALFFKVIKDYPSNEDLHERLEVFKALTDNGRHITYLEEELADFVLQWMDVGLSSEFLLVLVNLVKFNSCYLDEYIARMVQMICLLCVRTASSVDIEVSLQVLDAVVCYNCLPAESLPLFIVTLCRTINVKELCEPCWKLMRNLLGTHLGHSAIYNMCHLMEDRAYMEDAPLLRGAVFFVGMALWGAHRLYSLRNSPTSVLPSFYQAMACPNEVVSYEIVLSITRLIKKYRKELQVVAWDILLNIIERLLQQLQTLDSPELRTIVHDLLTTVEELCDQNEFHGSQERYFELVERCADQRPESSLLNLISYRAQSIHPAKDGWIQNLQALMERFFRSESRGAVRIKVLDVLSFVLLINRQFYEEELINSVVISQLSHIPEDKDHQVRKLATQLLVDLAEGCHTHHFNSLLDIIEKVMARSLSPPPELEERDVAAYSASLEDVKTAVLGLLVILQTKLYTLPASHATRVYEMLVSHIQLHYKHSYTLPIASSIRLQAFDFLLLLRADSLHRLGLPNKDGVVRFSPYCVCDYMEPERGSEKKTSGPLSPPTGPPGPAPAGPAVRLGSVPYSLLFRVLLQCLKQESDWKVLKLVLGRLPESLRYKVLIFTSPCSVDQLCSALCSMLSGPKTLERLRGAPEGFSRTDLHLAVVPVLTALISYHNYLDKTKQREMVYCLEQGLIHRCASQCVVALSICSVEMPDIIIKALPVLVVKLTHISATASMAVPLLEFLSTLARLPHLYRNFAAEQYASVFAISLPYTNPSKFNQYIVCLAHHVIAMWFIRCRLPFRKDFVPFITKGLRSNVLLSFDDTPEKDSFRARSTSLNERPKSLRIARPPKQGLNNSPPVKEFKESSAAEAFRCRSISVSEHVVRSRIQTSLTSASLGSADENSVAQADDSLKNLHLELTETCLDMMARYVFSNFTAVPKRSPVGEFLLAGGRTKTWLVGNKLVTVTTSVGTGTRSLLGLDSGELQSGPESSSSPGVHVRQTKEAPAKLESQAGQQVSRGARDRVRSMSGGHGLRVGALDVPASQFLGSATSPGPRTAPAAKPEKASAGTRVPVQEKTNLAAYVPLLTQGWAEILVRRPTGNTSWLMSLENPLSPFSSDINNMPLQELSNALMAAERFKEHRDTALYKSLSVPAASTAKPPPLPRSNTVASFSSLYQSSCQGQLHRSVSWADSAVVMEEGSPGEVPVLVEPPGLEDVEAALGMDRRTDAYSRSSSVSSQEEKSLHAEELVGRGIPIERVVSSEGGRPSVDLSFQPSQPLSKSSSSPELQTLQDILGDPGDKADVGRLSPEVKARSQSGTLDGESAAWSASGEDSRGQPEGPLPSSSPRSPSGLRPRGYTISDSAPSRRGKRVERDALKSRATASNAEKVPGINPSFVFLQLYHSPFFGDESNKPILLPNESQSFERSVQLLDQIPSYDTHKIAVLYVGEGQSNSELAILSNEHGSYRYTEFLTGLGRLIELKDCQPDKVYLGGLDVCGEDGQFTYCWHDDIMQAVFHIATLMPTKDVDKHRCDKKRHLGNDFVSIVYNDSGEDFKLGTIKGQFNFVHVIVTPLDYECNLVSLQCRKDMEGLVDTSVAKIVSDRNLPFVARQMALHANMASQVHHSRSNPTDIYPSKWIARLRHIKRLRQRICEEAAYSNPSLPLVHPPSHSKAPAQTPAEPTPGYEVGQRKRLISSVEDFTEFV", "assay": "Inhibition of TSC-2 phosphorylation at ser-1462 residue in human A549 cells measured after 3 hrs by immunoblotting analysis", "format": "cell-based", "settings": "dose <= 2.0 µM", "outline": "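A549 cells treated over 0 to 2.0 μM; lysed in 10 mM Tris–HCl pH 7.4, 50 mM NaCl, NaF, pyrophosphate, vanadate, EDTA, protease inhibitors, 0.5% NP-40, 0.1% SDS; proteins resolved by SDS-PAGE, blotted to PVDF, probed with phospho-specific antibodies, HRP secondary, ECL detection.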"}, "[2]": {"test_system": "HCT-116", "assay": "Growth inhibition of human HCT-116 cells measured after 48 hrs by sulforhodamine B assay", "format": "functional", "outline": "(§1)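 JFCR39 panel lines were grown in RPMI 1640 with 5% FBS, penicillin and streptomycin at 37 °C in 5% CO2. After 48 h of drug exposure, total cellular protein was measured by sulforhodamine B staining. GI50 was calculated by a previously described method.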"}, "[3]": {"target": "Mitogen-activated protein kinase 1 (Homo sapiens) (UniProt P28482)", "sequence (P28482 whole entry)": "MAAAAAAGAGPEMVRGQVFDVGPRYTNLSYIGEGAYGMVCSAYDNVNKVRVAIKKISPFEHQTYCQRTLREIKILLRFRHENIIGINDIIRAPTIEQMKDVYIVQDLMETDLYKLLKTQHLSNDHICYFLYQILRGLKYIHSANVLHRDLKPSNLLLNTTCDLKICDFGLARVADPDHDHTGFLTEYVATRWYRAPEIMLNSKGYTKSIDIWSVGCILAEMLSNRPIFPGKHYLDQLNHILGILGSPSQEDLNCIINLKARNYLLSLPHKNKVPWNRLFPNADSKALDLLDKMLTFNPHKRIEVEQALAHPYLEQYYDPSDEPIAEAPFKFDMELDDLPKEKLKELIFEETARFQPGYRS", "assay": "Inhibition of ERK2 phosphorylation at Thr-202/Tyr-204 residues in human A549 cells measured after 3 hrs by immunoblotting analysis", "settings": "dose <= 2.0 µM"}, "[4]": {"test_system": "B16-F10", "assay": "Antitumor activity against mouse B16-F10 cells implanted in BDF1 mouse assessed as tumor size relative to control (T/C) at 200 mg/kg, po administered daily measured after 14 days", "settings": "336 h"}, "[5]": {"test_system": "A549", "assay": "Downregulation of cyclin D1 expression in human A549 cells measured after 3 hrs by immunoblotting analysis", "format": "functional, cell-based", "settings": "dose <= 2.0 µM", "outline": "(§2)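 A549 cells were lysed in Tris-HCl pH 7.4 buffer with NaF, pyrophosphate, Na3VO4, EDTA, aprotinin, PMSF, 0.5% NP-40 and 0.1% SDS. Lysates were run on SDS-PAGE and blotted to PVDF. Blots were probed with rabbit anti-cyclin D1 polyclonal (1:200), then HRP anti-rabbit IgG, and detected by ECL chemiluminescence.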"}, "[6]": {"assay": "(§3) Inhibition of PI3K in human A549 cell lysate preincubated with compound for 5 mins followed by [gamma-32p]-ATP addition measured after 20 mins by immunoprecipitation based liquid scintillation spectroscopic analysis", "format": "subcellular", "outline": "(§4)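 PI3K immunoprecipitated with anti-p85 polyclonal antibody and protein G–agarose from A549 lysate (2–4 mg/mL protein), washed, suspended in buffer C (100 mM NaCl, 20 mM Tris pH 7.5) with 200 μg/mL phosphatidylinositol; compound preincubated 5 min at 25 °C; reaction started with [γ-32P]ATP (20 μM final) and 20 mM MgCl2, run 20 min at 25 °C; PI3P separated by TLC, counted by scintillation; activity as % of no-compound cpm.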"}, "[7]": {"test_system": "A549", "assay": "as §3", "format": "subcellular", "settings": "dose 0.01-1 µM, time 25.0 min", "outline": "as §4"}, "[8]": {"test_system": "A549", "assay": "Inhibition of AKT in human A549 cells at 0.5 uM measured after 5 mins by Western blotting analysis", "format": "cell-based"}, "[9]": {"test_system": "A549", "assay": "Growth inhibition of human A549 cells measured after 48 hrs by sulforhodamine B assay", "format": "functional", "outline": "as §1"}, "[10]": {"test_system": "OVCAR-5", "assay": "Growth inhibition of human OVCAR-5 cells measured after 48 hrs by sulforhodamine B assay", "format": "functional", "outline": "as §1"}, "[11]": {"test_system": "A549", "assay": "Reversible inhibition of PI3K in human A549 cell lysate at 1 uM preincubated with compound for 5 mins followed by [gamma-32p]-ATP addition measured after 20 mins by immunoprecipitation based liquid scintillation spectroscopic analysis", "format": "subcellular", "settings": "time 25.0 min", "outline": "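Anti-p85 immunoprecipitates from A549 lysate treated 5 min with 1 μM compound, then split: one aliquot washed four times in 100 mM NaCl, 20 mM Tris pH 7.5 to remove free inhibitor, the other unwashed; both assayed with [γ-32P]ATP and phosphatidylinositol, PI3P counted by scintillation.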"}, "[12]": {"test_system": "MKN-1", "assay": "Growth inhibition of human MKN-1 cells measured after 48 hrs by sulforhodamine B assay", "format": "functional", "outline": "as §1"}, "[13]": {"test_system": "OVCAR-3", "assay": "Induction of apoptosis in human OVCAR-3 cells assessed as increase in chromatin condensation at 10 uM measured after 48 hrs by Hoechst 33342 staining based fluorescence microscopic analysis", "format": "functional, cell-based", "outline": "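OVCAR3 cells grown 24 h in RPMI 1640 with 5% FBS, then 48 h with or without 10 μM compound; fixed in 1% glutaraldehyde in PBS at 4 °C for 24 h, stained with 167 μM Hoechst 33342, apoptotic cells scored by fluorescence microscopy.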"}, "[14]": {"test_system": "A549", "assay": "Downregulation of cyclin D1 expression in human A549 cells at 0.5 uM measured after 30 mins by Western blotting analysis", "format": "functional, cell-based", "outline": "as §2"}, "[15]": {"test_system": "MKN-7", "assay": "Growth inhibition of human MKN-7 cells measured after 48 hrs by sulforhodamine B assay", "format": "functional", "outline": "as §1"}, "[16]": {"assay": "Toxicity in nude mouse xenografted with human WiDr cells assessed as change in body weight at 400 mg/kg, po administered on day 0 to 13 except for day 3 and 10 measured after 28 days (reference value: 17 %)", "format": "organism-based", "settings": "in vivo, 672 h, time 28 day"}, "[17]": {"test_system": "OVCAR-3", "assay": "Growth inhibition of human OVCAR-3 cells measured after 48 hrs by sulforhodamine B assay", "format": "functional", "outline": "as §1"}, "[18]": {"test_system": "DU-145", "assay": "Growth inhibition of human DU-145 cells measured after 48 hrs by sulforhodamine B assay", "format": "functional", "outline": "as §1"}, "[19]": {"assay": "Toxicity in nude mouse xenografted with human A549 cells assessed as change in body weight at 400 mg/kg, po administered on day 0 to 13 except for day 3 and 10 measured after 28 days (reference value: 17 %)", "format": "organism-based", "settings": "in vivo, 672 h, time 28 day"}, "[20]": {"test_system": "NCI-H226", "assay": "Growth inhibition of human NCI-H226 cells measured after 48 hrs by sulforhodamine B assay", "format": "functional", "outline": "as §1"}, "[21]": {"assay": "Growth inhibition of human HBC5 cells measured after 48 hrs by sulforhodamine B assay", "format": "functional", "outline": "as §1"}, "[22]": {"test_system": "A549", "assay": "Inhibition of AKT phosphorylation at S473 residue in human A549 cells at 0.5 uM measured after 5 mins by Western blotting analysis", "format": "cell-based"}, "[23]": {"test_system": "A549", "assay": "Antitumor activity against human A549 cells xenografted in nude mouse assessed as inhibition of tumor growth at 400 mg/kg, po administered on day 0 to 13 except for day 3 and 10 measured after 14 days", "format": "functional, organism-based", "settings": "time 14.0 day", "outline": "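Female BALB/c-background nude mice were implanted s.c. with 3 × 3 × 3 mm tumor fragments. At 100–300 mm3 tumor volume (day 0), groups of five were randomized and dosed orally at 400 mg/kg on days 0–13, skipping days 3 and 10. Caliper volume was (L×W2)/2, relative to day 0 (RTV). T/C% on day 14 = 100 × mean treated RTV / mean control RTV.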"}, "[24]": {"test_system": "SF-268", "assay": "Growth inhibition of human SF-268 cells measured after 48 hrs by sulforhodamine B assay", "format": "functional", "outline": "as §1"}, "[25]": {"test_system": "OVCAR-8", "assay": "Growth inhibition of human OVCAR-8 cells measured after 48 hrs by sulforhodamine B assay", "format": "functional", "outline": "as §1"}, "[26]": {"test_system": "ACHN", "assay": "Growth inhibition of human ACHN cells measured after 48 hrs by sulforhodamine B assay", "format": "functional", "outline": "as §1"}, "[27]": {"test_system": "SF-539", "assay": "Growth inhibition of human SF-539 cells measured after 48 hrs by sulforhodamine B assay", "format": "functional", "outline": "as §1"}, "[28]": {"test_system": "PC-3", "assay": "Growth inhibition of human PC-3 cells measured after 48 hrs by sulforhodamine B assay", "format": "functional", "outline": "as §1"}, "[29]": {"test_system": "MKN-45", "assay": "Growth inhibition of human MKN-45 cells measured after 48 hrs by sulforhodamine B assay", "format": "functional", "outline": "as §1"}, "[30]": {"test_system": "DMS-114", "assay": "Growth inhibition of human DMS-114 cells measured after 48 hrs by sulforhodamine B assay", "format": "functional", "outline": "as §1"}}, "note": "The source made the active and inactive calls. No cut-off for these calls is given here."}
{"compound": "FC(F)c1nc2ccccc2n1-c1nc(N2CCOCC2)nc(N2CCOCC2)n1", "note": "[ZSTK-474]", "values": [{"measurement": "inhibition", "setting": "[1]", "value": "Dose-Dependent Effect"}, {"measurement": "GI50", "setting": "[2]", "value": 1510, "unit": "nM"}, {"measurement": "inhibition", "setting": "[3]", "value": "inactive"}, {"measurement": "T/C at 200 mg/kg", "setting": "[4]", "value": 7.1, "unit": "%"}, {"measurement": "Activity", "setting": "[5]", "value": "Dose-Dependent Effect"}, {"measurement": "IC50", "setting": "[6]", "value": 37, "unit": "nM"}, {"measurement": "Activity", "setting": "[7]", "value": "Dose-Dependent Effect"}, {"measurement": "inhibition", "setting": "[8]", "value": "inactive"}, {"measurement": "GI50", "setting": "[9]", "value": 501, "unit": "nM"}, {"measurement": "GI50", "setting": "[10]", "value": 813, "unit": "nM"}, {"measurement": "inhibition", "setting": "[11]", "value": "Active"}, {"measurement": "GI50", "setting": "[12]", "value": 224, "unit": "nM"}, {"measurement": "Activity", "setting": "[13]", "value": "Active"}, {"measurement": "Activity", "setting": "[14]", "value": "Active"}, {"measurement": "GI50", "setting": "[15]", "value": 1320, "unit": "nM"}, {"measurement": "Activity", "setting": "[16]", "value": 3, "unit": "%"}, {"measurement": "GI50", "setting": "[17]", "value": 91.2, "unit": "nM"}, {"measurement": "GI50", "setting": "[18]", "value": 912, "unit": "nM"}, {"measurement": "Activity", "setting": "[19]", "value": 0, "unit": "%"}, {"measurement": "GI50", "setting": "[20]", "value": 120, "unit": "nM"}, {"measurement": "GI50", "setting": "[21]", "value": 28.2, "unit": "nM"}, {"measurement": "inhibition", "setting": "[22]", "value": "Active"}, {"measurement": "Activity", "setting": "[23]", "value": "Active"}, {"measurement": "GI50", "setting": "[24]", "value": 646, "unit": "nM"}, {"measurement": "GI50", "setting": "[25]", "value": 1050, "unit": "nM"}, {"measurement": "GI50", "setting": "[26]", "value": 407, "unit": "nM"}, {"measurement": "GI50", "setting": "[27]", "value": 347, "unit": "nM"}, {"measurement": "GI50", "setting": "[28]", "value": 38, "unit": "nM"}, {"measurement": "GI50", "setting": "[29]", "value": 288, "unit": "nM"}, {"measurement": "GI50", "setting": "[30]", "value": 295, "unit": "nM"}]}
